Experimental data: ChEMBL document CHEMBL4680134, “Structural optimization of natural product nordihydroguaretic acid to discover novel analogues as AcrB inhibitors” (Eur J Med Chem, 2020)
Calls of active or inactive are those of the source. The rule behind the calls is not given here.

Assays:
[1] = target: T1, Multidrug efflux pump subunit AcrB (Escherichia coli (strain K12)) (UniProt P31224); assay: Inhibition of AcrB in Escherichia coli BW25113 assessed as potentiation of rifampicin induced antibacterial activity by measuring rifampicin MIC at 32 ug/ml measured after 18 hrs by checkerboard titration method (reference value: 16 ug/ml); details: dose 32.0 µg/ml
T1 sequence (whole entry): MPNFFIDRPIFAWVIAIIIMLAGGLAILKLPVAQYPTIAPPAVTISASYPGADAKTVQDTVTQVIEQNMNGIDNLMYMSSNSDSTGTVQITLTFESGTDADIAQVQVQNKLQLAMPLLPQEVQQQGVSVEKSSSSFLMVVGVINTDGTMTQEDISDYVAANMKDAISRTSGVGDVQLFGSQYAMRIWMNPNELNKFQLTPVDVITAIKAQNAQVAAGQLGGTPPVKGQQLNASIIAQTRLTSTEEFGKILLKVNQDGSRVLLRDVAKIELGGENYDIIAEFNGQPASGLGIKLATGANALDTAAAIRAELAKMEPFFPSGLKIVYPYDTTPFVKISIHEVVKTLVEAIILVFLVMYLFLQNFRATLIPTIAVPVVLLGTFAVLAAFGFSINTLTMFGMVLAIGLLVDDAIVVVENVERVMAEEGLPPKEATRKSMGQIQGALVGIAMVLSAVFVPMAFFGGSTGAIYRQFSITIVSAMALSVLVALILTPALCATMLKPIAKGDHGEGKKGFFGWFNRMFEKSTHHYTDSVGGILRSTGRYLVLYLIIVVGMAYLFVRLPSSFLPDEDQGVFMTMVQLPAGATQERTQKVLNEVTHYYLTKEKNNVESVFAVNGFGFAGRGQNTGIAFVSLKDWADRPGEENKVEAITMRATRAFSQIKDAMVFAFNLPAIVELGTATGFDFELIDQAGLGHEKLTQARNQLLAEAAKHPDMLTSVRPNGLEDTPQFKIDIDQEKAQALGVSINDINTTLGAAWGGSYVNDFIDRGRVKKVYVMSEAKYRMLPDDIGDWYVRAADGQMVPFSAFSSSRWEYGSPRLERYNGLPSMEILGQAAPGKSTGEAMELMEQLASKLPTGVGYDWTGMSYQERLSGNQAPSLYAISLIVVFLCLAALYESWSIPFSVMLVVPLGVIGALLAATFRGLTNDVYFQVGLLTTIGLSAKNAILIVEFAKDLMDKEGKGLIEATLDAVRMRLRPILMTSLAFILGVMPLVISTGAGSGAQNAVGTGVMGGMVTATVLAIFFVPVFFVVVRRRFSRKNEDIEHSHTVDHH

[2] = target: T1, Multidrug efflux pump subunit AcrB (Escherichia coli (strain K12)); assay: Inhibition of AcrB in Escherichia coli BW25113 assessed as reduction in glucose-induced nile red efflux at 50 to 100 uM preincubated for 15 mins followed by nile red addition and incubated for 3 hrs in shaker in presence of CCCP by fluorimetric analysis; details: dose 50-100 µM, time 195.0 min
In short: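 Whole-cell efflux: wild-type and ΔAcrB cells preloaded with Nile Red, with or without compound, before fluorescence readings. Efflux triggered at 100 s with 0.2% glucose and followed by fluorometry. The ΔAcrB strain marks maximal accumulation. Triplicate experiments with different cell batches.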

[3] = target: T1, Multidrug efflux pump subunit AcrB (Escherichia coli (strain K12)); assay: Inhibition of AcrB in Escherichia coli BW25113 assessed as potentiation of rifampicin induced antibacterial activity by measuring rifampicin MIC at 128 ug/ml measured after 18 hrs by checkerboard titration method (reference value: 16 ug/ml); details: dose 128.0 µg/ml
[4] = target: T1, Multidrug efflux pump subunit AcrB (Escherichia coli (strain K12)); assay: Inhibition of AcrB in Escherichia coli BW25113 assessed as potentiation of tetraphenylphosphonium induced antibacterial activity by measuring tetraphenylphosphonium MIC at 64 ug/ml measured after 18 hrs by checkerboard titration method (reference value: 1024 ug/ml); details: dose 64.0 µg/ml
[5] = target: T1, Multidrug efflux pump subunit AcrB (Escherichia coli (strain K12)); assay: Inhibition of AcrB in Escherichia coli BW25113 assessed as potentiation of erythromycin induced antibacterial activity by measuring erythromycin MIC at 256 ug/ml measured after 18 hrs by checkerboard titration method (reference value: 64 ug/ml); details: dose 256.0 µg/ml
[6] = target: T1, Multidrug efflux pump subunit AcrB (Escherichia coli (strain K12)); assay: Inhibition of AcrB in Escherichia coli BW25113 assessed as potentiation of tetraphenylphosphonium induced antibacterial activity by measuring tetraphenylphosphonium MIC at 256 ug/ml measured after 18 hrs by checkerboard titration method (reference value: 1024 ug/ml); details: dose 256.0 µg/ml
[7] = target: T1, Multidrug efflux pump subunit AcrB (Escherichia coli (strain K12)); assay: Inhibition of AcrB in Escherichia coli BW25113 assessed as potentiation of rifampicin induced antibacterial activity by measuring rifampicin MIC at 16 ug/ml measured after 18 hrs by checkerboard titration method (reference value: 16 ug/ml); details: dose 16.0 µg/ml
[8] = target: T1, Multidrug efflux pump subunit AcrB (Escherichia coli (strain K12)); assay: Inhibition of AcrB in Escherichia coli BW25113 assessed as potentiation of levofloxacin induced antibacterial activity by measuring levofloxacin MIC at 16 ug/ml measured after 18 hrs by checkerboard titration method (reference value: 0.06 ug/ml); details: dose 16.0 µg/ml
[9] = target: T1, Multidrug efflux pump subunit AcrB (Escherichia coli (strain K12)); assay: Inhibition of AcrB in Escherichia coli BW25113 assessed as potentiation of erythromycin induced antibacterial activity by measuring erythromycin MIC at 64 ug/ml measured after 18 hrs by checkerboard titration method (reference value: 64 ug/ml); details: dose 64.0 µg/ml
[10] = target: T1, Multidrug efflux pump subunit AcrB (Escherichia coli (strain K12)); assay: Inhibition of AcrB in Escherichia coli BW25113 assessed as potentiation of tetraphenylphosphonium induced antibacterial activity by measuring tetraphenylphosphonium MIC at 128 ug/ml measured after 18 hrs by checkerboard titration method (reference value: 1024 ug/ml); details: dose 128.0 µg/ml
[11] = target: T1, Multidrug efflux pump subunit AcrB (Escherichia coli (strain K12)); assay: Inhibition of AcrB in Escherichia coli BW25113 assessed as potentiation of chloramphenicol induced antibacterial activity by measuring chloramphenicol MIC at 256 ug/ml measured after 18 hrs by checkerboard titration method (reference value: 8 ug/ml); details: dose 256.0 µg/ml
[12] = target: T1, Multidrug efflux pump subunit AcrB (Escherichia coli (strain K12)); assay: Inhibition of AcrB in Escherichia coli BW25113 assessed as potentiation of levofloxacin induced antibacterial activity by measuring levofloxacin MIC at 8 ug/ml measured after 18 hrs by checkerboard titration method (reference value: 0.06 ug/ml); details: dose 8.0 µg/ml
[13] = target: T1, Multidrug efflux pump subunit AcrB (Escherichia coli (strain K12)); assay: Inhibition of AcrB in Escherichia coli BW25113 assessed as potentiation of chloramphenicol induced antibacterial activity by measuring chloramphenicol MIC at 8 ug/ml measured after 18 hrs by checkerboard titration method (reference value: 8 ug/ml); details: dose 8.0 µg/ml
[14] = target: T1, Multidrug efflux pump subunit AcrB (Escherichia coli (strain K12)); assay: Inhibition of AcrB in Escherichia coli BW25113 assessed as potentiation of erythromycin induced antibacterial activity by measuring erythromycin MIC at 8 ug/ml measured after 18 hrs by checkerboard titration method (reference value: 64 ug/ml); details: dose 8.0 µg/ml
[15] = target: T1, Multidrug efflux pump subunit AcrB (Escherichia coli (strain K12)); assay: Inhibition of AcrB in Escherichia coli BW25113 assessed as potentiation of rifampicin induced antibacterial activity by measuring rifampicin MIC at 8 ug/ml measured after 18 hrs by checkerboard titration method (reference value: 16 ug/ml); details: dose 8.0 µg/ml
[16] = target: T1, Multidrug efflux pump subunit AcrB (Escherichia coli (strain K12)); assay: Inhibition of AcrB in Escherichia coli BW25113 assessed as potentiation of tetraphenylphosphonium induced antibacterial activity by measuring tetraphenylphosphonium MIC at 8 ug/ml measured after 18 hrs by checkerboard titration method (reference value: 1024 ug/ml); details: dose 8.0 µg/ml

SMILES	MIC [1]	inhibition [2]	MIC [3]	MIC [4]	MIC [5]	MIC [6]	MIC [7]	MIC [8]	MIC [9]	MIC [10]	MIC [11]	MIC [12]	MIC [13]	MIC [14]	MIC [15]	MIC [16]
Oc1ccc(CCCCc2cc3cccc4ccc5cccc2c5c43)cc1O	16 µg/mL	Active	16 µg/mL	512 µg/mL	32 µg/mL	256 µg/mL	16 µg/mL	0.06 µg/mL	32 µg/mL	256 µg/mL	4 µg/mL					
Cc1ccc(C(=O)NCCc2ccc(O)c(O)c2)cc1	16 µg/mL	Active	16 µg/mL				16 µg/mL	0.06 µg/mL				0.06 µg/mL	8 µg/mL	64 µg/mL	16 µg/mL	1020 µg/mL
